Target: T1, Amine oxidase [flavin-containing] A (Bos taurus, UniProt P21398)
T1 sequence (P21398 whole entry): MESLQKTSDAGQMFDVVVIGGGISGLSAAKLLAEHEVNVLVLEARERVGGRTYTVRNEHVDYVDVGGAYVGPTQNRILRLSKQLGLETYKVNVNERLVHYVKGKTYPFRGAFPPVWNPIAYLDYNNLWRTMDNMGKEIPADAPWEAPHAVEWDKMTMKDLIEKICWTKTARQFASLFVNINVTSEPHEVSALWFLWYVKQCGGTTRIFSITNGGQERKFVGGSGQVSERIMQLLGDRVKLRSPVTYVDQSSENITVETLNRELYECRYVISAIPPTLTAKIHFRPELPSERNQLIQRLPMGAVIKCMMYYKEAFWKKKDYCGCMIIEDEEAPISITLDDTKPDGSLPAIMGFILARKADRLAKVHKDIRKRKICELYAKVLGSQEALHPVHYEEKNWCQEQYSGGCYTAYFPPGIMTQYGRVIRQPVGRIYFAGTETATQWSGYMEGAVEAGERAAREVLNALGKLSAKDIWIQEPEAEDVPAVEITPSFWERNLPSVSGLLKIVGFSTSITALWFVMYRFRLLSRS
Assay: Inhibition of bovine brain mitochondrial Monoamine oxidase A (MAO-A) compared to toloxatone
How it was run: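 Bovine brain mitochondria were isolated by the Basford method. To isolate MAO-A, fractions were preincubated 30 min at 38 °C with 1 μM L-deprenyl. Inhibitors in DMSO were preincubated 30 min, then kynuramine substrate was added, with 30 min further incubation. Product was read fluorimetrically and Ki values derived.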

Compound: O=C1O[C@@H](CO)CN1n1cccc1
- Ki: 270 nM

Source: BindingDB's records for doi:10.1021/jm015578d (Sapienza University of Rome, 2002)
